# Legend:
# Vitamin D3 receptor [1] = biological target: T1, Vitamin D3 receptor (Homo sapiens, UniProt P11473); test: Agonist activity at human VDR in HEK293 cells assessed as induction of transcriptional transactivation after 24 hrs by mouse osteopontin luciferase reporter gene assay; assay type: functional, cell-based
# T1 sequence (P11473 whole entry): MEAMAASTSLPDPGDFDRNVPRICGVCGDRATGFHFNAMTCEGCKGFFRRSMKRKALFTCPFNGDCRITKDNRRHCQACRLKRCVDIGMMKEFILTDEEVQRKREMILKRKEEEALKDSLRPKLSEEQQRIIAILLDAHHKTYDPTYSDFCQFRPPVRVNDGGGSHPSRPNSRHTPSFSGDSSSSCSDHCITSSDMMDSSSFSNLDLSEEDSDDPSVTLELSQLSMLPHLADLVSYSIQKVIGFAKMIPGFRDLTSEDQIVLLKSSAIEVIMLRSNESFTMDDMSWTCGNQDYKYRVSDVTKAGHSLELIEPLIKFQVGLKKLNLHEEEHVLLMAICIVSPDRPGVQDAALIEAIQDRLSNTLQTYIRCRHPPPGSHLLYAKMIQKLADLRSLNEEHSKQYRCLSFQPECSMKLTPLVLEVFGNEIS
# Vitamin D3 receptor [2] = biological target: T2, Vitamin D3 receptor (Rattus norvegicus, UniProt P13053); test: Displacement of [3H]1,25-(OH)2D3 from rat recombinant His-tagged VDR ligand-binding domain expressed in Escherichia coli BL21
# T2 sequence (P13053 whole entry): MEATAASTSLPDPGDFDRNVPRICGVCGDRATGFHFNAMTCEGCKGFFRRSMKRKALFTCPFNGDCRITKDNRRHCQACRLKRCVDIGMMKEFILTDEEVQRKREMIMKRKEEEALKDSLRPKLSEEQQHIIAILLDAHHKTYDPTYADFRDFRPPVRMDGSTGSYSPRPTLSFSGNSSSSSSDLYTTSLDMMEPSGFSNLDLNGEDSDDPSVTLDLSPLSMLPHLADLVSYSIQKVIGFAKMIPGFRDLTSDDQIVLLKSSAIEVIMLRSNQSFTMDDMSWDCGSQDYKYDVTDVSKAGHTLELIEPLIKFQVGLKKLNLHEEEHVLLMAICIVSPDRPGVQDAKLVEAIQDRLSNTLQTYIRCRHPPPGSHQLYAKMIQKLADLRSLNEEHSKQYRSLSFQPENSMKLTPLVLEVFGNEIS
# Procedure, shortened: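 Crude lysate of E. coli–expressed His-tagged rat VDR-LBD (aa 115–423), diluted 1000-fold in 50 mM Tris, 100 mM KCl, 5 mM DTT, 0.5% Chaps, pH 7.5, BSA 100 µg/mL. Ligand preincubated 1 h RT, then [3H]-1,25-(OH)2D3 (~5000 dpm) 18 h at 4 °C. Dextran-charcoal separation, scintillation counting; at least twice in duplicate; EC50 for 50% displacement.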
# Vitamin D3 receptor [3] = biological target: T1, Vitamin D3 receptor; test: Agonist activity at human VDR in COS7 cells assessed as induction of transcriptional transactivation after 24 hrs by mouse osteopontin luciferase reporter gene assay; assay type: functional, cell-based, COS-7
# Vitamin D3 receptor [4] = biological target: T1, Vitamin D3 receptor; test: Antagonist activity at human VDR in HEK293 cells assessed as induction of transcriptional transactivation after 24 hrs by mouse osteopontin luciferase reporter gene assay; assay type: functional, cell-based
# Procedure, shortened: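 HEK293 cells in DMEM + 5% FBS with penicillin/streptomycin, 37 °C, 5% CO2; calcium phosphate cotransfection of hVDR expression plasmid and SPPx3-TK-Luc reporter. Compounds added 8 h later with 10 nM 1,25-(OH)2D3; harvest after 16–24 h. Luciferase normalized to β-galactosidase; triplicate; IC50 from dose–response curves.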
# Vitamin D3 receptor [5] = biological target: T1, Vitamin D3 receptor; test: Antagonist activity at human VDR in COS7 cells assessed as induction of transcriptional transactivation after 24 hrs by mouse osteopontin luciferase reporter gene assay; assay type: functional, cell-based, COS-7
# Procedure, shortened: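 Cos7 cells grown in DMEM + 5% FBS, seeded 2 × 10⁴/well; after 24 h lipofected with hVDR expression plasmid, SPPx3-TK-Luc reporter and pRL-CMV control. After 4 h switched to 5% charcoal-treated FCS; next day ligand given with 10 nM 1,25-(OH)2D3 for 24 h. Dual luciferase normalized to internal control; IC50 from dose–response curves.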
SMILES,EC50 (Vitamin D3 receptor [1]) [nM],EC50 (Vitamin D3 receptor [2]) [nM],EC50 (Vitamin D3 receptor [3]) [nM],IC50 (Vitamin D3 receptor [4]) [nM],IC50 (Vitamin D3 receptor [5]) [nM]
C=C1C[C@@H](C[C@@H](C)[C@H]2CC[C@H]3/C(=C/C=C4C[C@@H](O)C(=C)[C@H](O)C4)CCC[C@]23C)OC1=O,200,20,150,300,1000
C=C1C[C@H](C[C@@H](C)[C@H]2CC[C@H]3/C(=C/C=C4C[C@@H](O)C(=C)[C@H](O)C4)CCC[C@]23C)OC1=O,1,0.7,25,–,–
C=C1C[C@H](C[C@H](C)[C@H]2CC[C@H]3/C(=C/C=C4C[C@@H](O)C(=C)[C@H](O)C4)CCC[C@]23C)OC1=O,15,5,10,–,100
C=C1C[C@@H](C[C@H](C)[C@H]2CC[C@H]3/C(=C/C=C4C[C@@H](O)C(=C)[C@H](O)C4)CCC[C@]23C)OC1=O,20,5,6,–,300
